Experiment [1] has as its system C2C12. Briefly: Inhibition of TGFbeta1-induced fibrosis in mouse C2C12 cells assessed as reduction in alphaSMA protein expression level at 10 uM preincubated for 30 mins followed by TGFbeta1 addition and measured after 48 hrs by Western blot analysis. Format: functional, cell-based. The method, boiled down:
(§1)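 C2C12 myoblasts were seeded to 80% confluence. Cells received 10 μM inhibitor and 5.0 ng/mL TGFβ1, with inhibitor exposure of 30 min or 2 h. α-SMA and SMα22 were detected by Western blot with specific antibodies. Bands were quantified by densitometry and normalized to β-actin. Results are fold change over untreated control, mean ± SD of three independent experiments. Two-way ANOVA with Bonferroni post hoc test.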
(A western blot detects proteins with antibodies after separation by electrophoresis.)

Experiment [2] deals with C2C12. Briefly: Inhibition of TGFbeta1-induced fibrosis in mouse C2C12 cells assessed as reduction in SMalpha22 protein expression level at 10 uM preincubated for 30 mins followed by TGFbeta1 addition and measured after 48 hrs by Western blot analysis. Type of experiment: functional, cell-based. The essentials:
as §1

Experiment [3] has as its system C2C12. Briefly: Inhibition of TGFbeta1-induced fibrosis in mouse C2C12 cells assessed as reduction in caveolin3 protein expression level preincubated for 2 hrs followed by TGFbeta1 addition and measured after 48 hrs by Western blot analysis relative to control. Type of experiment: functional.
For experiment [4], the system named is C2C12. Briefly: Inhibition of TGFbeta1-induced fibrosis in mouse C2C12 cells assessed as reduction in alphaSMA protein expression level at 10 uM preincubated for 30 mins followed by TGFbeta1 addition and measured after 48 hrs by Western blot analysis relative to control. Format: functional. The method, boiled down: as §1
Experiment [5] deals with C2C12. Briefly: Inhibition of TGFbeta1-induced fibrosis in mouse C2C12 cells assessed as reduction in alphaSMA protein expression level at 10 uM preincubated for 120 mins followed by TGFbeta1 addition and measured after 48 hrs by DAPI and rhodamine phalloidin staining based laser scanning confocal microscopic method relative to control. Format: functional. The essentials:
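C2C12 cells were serum-starved for 24 h, preincubated 2 h with 10 μM inhibitor, then treated with 5.0 ng/mL TGFβ1 for 48 h. Confocal immunofluorescence used an anti-αSMA primary antibody with a fluorescein-conjugated anti-mouse secondary antibody. αSMA localization was assessed relative to F-actin microfilaments.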

Experiment [6] has as its system C2C12. Briefly: Inhibition of TGFbeta1-induced fibrosis in mouse C2C12 cells assessed as reduction in SMalpha22 protein expression level at 10 uM preincubated for 2 hrs followed by TGFbeta1 addition and measured after 48 hrs by Western blot analysis. Type of experiment: functional, cell-based. The method, boiled down:
as §1

Experiment [7] concerns C2C12. The experiment in a line: Inhibition of TGFbeta1-induced fibrosis in mouse C2C12 cells preincubated for 2 hrs followed by TGFbeta1 addition and measured after 48 hrs by Western blot analysis relative to control.

The structures appear in SMILES notation. The source made the active and inactive calls. No cut-off for these calls is given here.

On to `CC(=O)N[C@H]1[C@H](OCc2ccc(COc3cc(C)cc(CS(=O)(=O)c4ccccc4)c3)cc2)O[C@H](CO)[C@@H](O)[C@@H]1O`, for which the inhibition (as a rule, the relative decrease from the control value, in per cent) in experiment [1] was “Active”.
With `Cc1cc(CS(=O)(=O)c2ccccc2)cc(OCc2ccc(CO[C@@H]3O[C@H](CO)[C@H](O)[C@H](O)[C@H]3O)cc2)c1`, the inhibition entry in experiment [2] and in experiment [1] was “inactive” each time.
Consider `CC(=O)OC[C@H]1O[C@@H](OCc2ccc(COc3cc(C)cc(CS(=O)(=O)c4ccccc4)c3)cc2)[C@H](OC(C)=O)[C@@H](OC(C)=O)[C@@H]1OC(C)=O`, for which, in experiment [3], the “inhibition (INH)” value was determined as 100%. In addition, the inhibition entry in experiment [2], in experiment [1] and in experiment [6] was “Active” each time. Further, the inhibition at 10 µM in experiment [4] and in experiment [5] was 100% each time.
Take `Cc1cc(CS(=O)(=O)c2ccccc2)cc(OCc2ccc(CN3CCC[C@@H]3CO)cc2)c1`: the inhibition entry in experiment [2] and in experiment [1] was “Active” in each case. In addition, the inhibition at 10 µM in experiment [5] turned out to be 100%.
For the molecule `Cc1cc(CS(=O)(=O)c2ccccc2)cc(OCc2ccc(CO[C@@H]3O[C@H](CO)[C@@H](O)[C@H](O)[C@H]3O)cc2)c1`, the inhibition entry in experiment [2] and in experiment [1] was “Active” in each case. In addition, the inhibition at 10 µM in experiment [5] turned out to be 100%. For the same molecule, the “inhibition (INH)” value in experiment [7] stood at 100%.

The record behind these values is ChEMBL document CHEMBL4613310, “Glycans Meet Sphingolipids: Structure-Based Design of Glycan Containing Analogues of a Sphingosine Kinase Inhibitor” (2020).
